According to ChEMBL document CHEMBL3352718, “CB2-selective cannabinoid receptor ligands: synthesis, pharmacological evaluation, and molecular modeling investigation of 1,8-Naphthyridin-2(1H)-one-3-carboxamides” (J Med Chem, 2014):
pEC50, pIC50, pKi: −log10 of the molar value.

Assays:
HEK293 = assay: Selectivity ratio of Ki for human recombinant CB1R expressed in HEK-293 cells to Ki for human recombinant CB2R expressed in HEK-293 cells; format: cell-based
Cannabinoid receptor 2 [1] = molecular target: T1, Cannabinoid receptor 2 (Homo sapiens, UniProt P34972); assay: Displacement of [3H]CP-55,940 from human recombinant CB2R expressed in HEK-293 cells after 90 mins by liquid scintillation counting; design: species or system HEK293
T1 sequence (P34972 whole entry): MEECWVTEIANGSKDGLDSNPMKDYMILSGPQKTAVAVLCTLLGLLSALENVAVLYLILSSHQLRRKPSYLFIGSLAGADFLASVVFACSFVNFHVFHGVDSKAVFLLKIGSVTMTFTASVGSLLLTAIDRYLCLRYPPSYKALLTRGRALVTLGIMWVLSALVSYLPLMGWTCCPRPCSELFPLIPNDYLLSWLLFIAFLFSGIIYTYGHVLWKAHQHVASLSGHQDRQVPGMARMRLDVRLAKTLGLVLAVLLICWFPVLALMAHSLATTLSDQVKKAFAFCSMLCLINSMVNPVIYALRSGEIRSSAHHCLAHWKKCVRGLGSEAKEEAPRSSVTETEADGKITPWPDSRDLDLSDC

Cannabinoid receptor 1 = Cannabinoid receptor 1 (Homo sapiens, UniProt P21554); assay: Displacement of [3H]CP-55,940 from human recombinant CB1R expressed in HEK-293 cells after 90 mins by liquid scintillation counting; design: species or system HEK293
Sequence of Cannabinoid receptor 1 (P21554 whole entry): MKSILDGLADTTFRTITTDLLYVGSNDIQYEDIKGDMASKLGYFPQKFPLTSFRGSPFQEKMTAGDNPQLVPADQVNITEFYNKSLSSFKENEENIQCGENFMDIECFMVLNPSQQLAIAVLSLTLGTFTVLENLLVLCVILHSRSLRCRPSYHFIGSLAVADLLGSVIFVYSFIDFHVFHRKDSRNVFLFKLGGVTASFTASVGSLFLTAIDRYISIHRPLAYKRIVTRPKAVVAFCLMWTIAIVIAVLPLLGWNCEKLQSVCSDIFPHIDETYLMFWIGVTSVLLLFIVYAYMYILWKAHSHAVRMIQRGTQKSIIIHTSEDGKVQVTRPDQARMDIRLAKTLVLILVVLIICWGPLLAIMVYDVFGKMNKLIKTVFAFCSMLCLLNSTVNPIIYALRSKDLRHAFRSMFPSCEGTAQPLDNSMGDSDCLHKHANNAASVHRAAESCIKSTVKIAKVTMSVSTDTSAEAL

Cannabinoid receptor 2 [2] = molecular target: T1, Cannabinoid receptor 2; assay: Agonist activity at human recombinant CB2R expressed in […] U2OS cells assessed as reduction in forskolin-mediated cAMP level after 30 mins by time-resolved fluorescence assay; format: functional, cell-based
Outline: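 hCB2R-expressing U2OS cells in HBSS stimulation buffer with 0.1% BSA, 0.5 mM IBMX and 5 mM HEPES, pH 7.4, at 3000 cells/well. Cells treated with forskolin (10 μM final) and various ligand concentrations for 30 min at room temperature. cAMP measured by LANCE TR-FRET (Eu-cAMP tracer plus ULight antibody, 1 h in the dark, 615/665 nm) against a cAMP standard curve. Three experiments in triplicate.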

Cannabinoid receptor 2 [3] = molecular target: T1, Cannabinoid receptor 2; assay: Agonist activity at human recombinant CB2R expressed in U2OS cells assessed as beta-arrestin-GFP binding to receptor […] by fluorescent microscopy; format: cell-based
Cannabinoid receptor 2 [4] = molecular target: T1, Cannabinoid receptor 2; assay: Antagonist activity at human recombinant CB2R expressed in U2OS cells assessed as inhibition of WIN-55212-induced beta-arrestin-GFP binding to receptor preincubated for 15 mins by fluorescent microscopy; format: cell-based
Outline: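 Same βarr2-GFP redistribution set-up in hCB2R U2OS cells on coverslips. […] Fixed in 4% paraformaldehyde, imaged by fluorescence microscopy. […] Three experiments in duplicate.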

Cannabinoid receptor 2 [5] = molecular target: T1, Cannabinoid receptor 2; assay: Antagonist activity at human recombinant CB2R expressed in WIN-55212-stimulated U2OS cells assessed as increase in forskolin-mediated cAMP level after 30 mins by time-resolved fluorescence assay; format: functional, cell-based; settings: for IC50: u2os

Structure (SMILES) | Ratio Ki (HEK293) | pKi (Cannabinoid receptor 2 [1]) | pKi (Cannabinoid receptor 1) | other results
CC1CCC(NC(=O)c2cc3cccnc3n(CCCCCCF)c2=O)CC1 (stereo not drawn) | 24.4 | 8.84 | 7.45 | –
CC1CCC(NC(=O)c2cc3cc(-c4cccs4)cnc3n(Cc3ccc(F)cc3)c2=O)CC1 (stereo not drawn) | 1770 | 8.73 | 5.48 | –
CC1CCC(NC(=O)c2cc3cccnc3n(CCCC(=O)O)c2=O)CC1 (stereo not drawn) | – | 5.61 | < 5.00 | –
CCCCCn1c(=O)c(C(=O)NC2CCC(C)CC2)cc2cccnc21 (stereo not drawn) | 322 | 8.55 | 6.04 | –
COC(=O)CCCCn1c(=O)c(C(=O)NC2CCC(C)CC2)cc2cccnc21 (stereo not drawn) | – | 7.57 | < 5.00 | –
CC1CCC(NC(=O)c2cc3cccnc3n(CCCCC(=O)O)c2=O)CC1 (stereo not drawn) | – | 5.87 | < 5.00 | –
CCCC(C)(C)c1ccc2c(c1)OC(C)(C)[C@@H]1CC=C(C)C[C@@H]21 | 226 | – | – | –
CC1CCC(NC(=O)c2cc3cccnc3n(CCN3CCOCC3)c2=O)CC1 (stereo not drawn) | 526 | – | – | pEC50 (Cannabinoid receptor 2 [2]): 7.55; pEC50 (Cannabinoid receptor 2 [3]): 7.75
C[C@H]1CC[C@@H](NC(=O)c2cc3cc(Br)cnc3n(Cc3ccc(F)cc3)c2=O)CC1 | 1010 | 9.92 | 6.92 | –
CC1CCC(NC(=O)c2cc3cccnc3n(CCCCCF)c2=O)CC1 (stereo not drawn) | 40.3 | 9.25 | 7.65 | –
CC1CCC(NC(=O)c2cc3cccnc3n(CCCCCCO)c2=O)CC1 (stereo not drawn) | – | 7.74 | < 5.00 | –
C[C@H]1CC[C@H](NC(=O)c2cc3cc(-c4ccco4)cnc3n(Cc3ccc(F)cc3)c2=O)CC1 | > 106 | 7.03 | < 5.00 | –
CC1CCC(NC(=O)c2cc3cc(-c4ccco4)cnc3n(Cc3ccc(F)cc3)c2=O)CC1 (stereo not drawn) | 5140 | 9.17 | 5.46 | –
CC1CCC(NC(=O)c2cc3cc(-c4cccs4)cnc3n(CCN3CCOCC3)c2=O)CC1 (stereo not drawn) | 192 | 9.77 | 7.49 | –
C[C@H]1CC[C@H](NC(=O)c2cc3cc(-c4cccs4)cnc3n(Cc3ccc(F)cc3)c2=O)CC1 | 6.5 | 7.18 | 6.37 | –
CC1CCC(NC(=O)c2cc3cccnc3n(CCCCO)c2=O)CC1 (stereo not drawn) | – | 7.27 | < 5.00 | pIC50 (Cannabinoid receptor 2 [1]): 6.68; pEC50 (Cannabinoid receptor 2 [3]): 7.63
COc1ccc(-c2cnc3c(c2)cc(C(=O)NC2CCC(C)CC2)c(=O)n3CCN2CCOCC2)cc1 (stereo not drawn) | – | 8.83 | < 5.00 | pIC50 (Cannabinoid receptor 2 [4]): 7.27; IC50 (Cannabinoid receptor 2 [5]): ND(Insoluble)
CC1CCC(NC(=O)c2cc3cc(-c4ccc(F)cc4)cnc3n(CCN3CCOCC3)c2=O)CC1 (stereo not drawn) | 98 | 9.17 | 7.18 | –

Structure (SMILES) | Ratio Ki (HEK293) | pKi (Cannabinoid receptor 2 [1]) | pKi (Cannabinoid receptor 1) | other results
CC1CCC(NC(=O)c2cc3cccnc3n(CCO)c2=O)CC1 (stereo not drawn) | – | 5.68 | < 5.00 | –
CC1CCC(NC(=O)c2cc3cccnc3n(Cc3ccc(F)cc3)c2=O)CC1 (stereo not drawn) | 222 | – | – | pEC50 (Cannabinoid receptor 2 [2]): 7.53; pIC50 (Cannabinoid receptor 2 [1]): 8.86; pEC50 (Cannabinoid receptor 2 [3]): 7.53
CC1CCC(NC(=O)c2cc3cc(Br)cnc3n(Cc3ccc(F)cc3)c2=O)CC1 (stereo not drawn) | 534 | 9.74 | 7.02 | pIC50 (Cannabinoid receptor 2 [1]): 9.14; pIC50 (Cannabinoid receptor 2 [4]): 7.50; IC50 (Cannabinoid receptor 2 [5]): ND(Insoluble)
CC1CCC(NC(=O)c2cc3cc(-c4ccc(F)cc4)cnc3n(Cc3ccc(F)cc3)c2=O)CC1 (stereo not drawn) | – | 8.66 | < 5.00 | –
CCOC(=O)CCCn1c(=O)c(C(=O)NC2CCC(C)CC2)cc2cccnc21 (stereo not drawn) | – | 7.20 | < 5.00 | –
COc1ccc(-c2cnc3c(c2)cc(C(=O)NC2CCC(C)CC2)c(=O)n3Cc2ccc(F)cc2)cc1 (stereo not drawn) | 851 | 8.42 | 5.49 | –
C[C@H]1CC[C@@H](NC(=O)c2cc3cc(-c4cccs4)cnc3n(Cc3ccc(F)cc3)c2=O)CC1 | 491 | 9.02 | 6.33 | –
C[C@H]1CC[C@H](NC(=O)c2cc3cc(Br)cnc3n(Cc3ccc(F)cc3)c2=O)CC1 | 148 | 8.95 | 6.78 | –
CC1CCC(NC(=O)c2cc3cccnc3n(CCC(=O)O)c2=O)CC1 (stereo not drawn) | – | 5.86 | < 5.00 | –
CC1CCC(NC(=O)c2cc3cccnc3n(CCCO)c2=O)CC1 (stereo not drawn) | – | 6.89 | < 5.00 | –
CC1CCC(NC(=O)c2cc3cc(Br)cnc3n(CCN3CCOCC3)c2=O)CC1 (stereo not drawn) | 595 | 8.90 | 6.12 | pIC50 (Cannabinoid receptor 2 [4]): 7.49; pIC50 (Cannabinoid receptor 2 [5]; read-out: IC50): 7.22
C[C@H]1CC[C@@H](NC(=O)c2cc3cc(-c4ccco4)cnc3n(Cc3ccc(F)cc3)c2=O)CC1 | 15000 | 9.57 | 5.39 | –
CC1CCC(NC(=O)c2cc3cccnc3n(CCCCF)c2=O)CC1 (stereo not drawn) | 743 | 8.87 | 6.00 | pEC50 (Cannabinoid receptor 2 [2]): 7.69; pIC50 (Cannabinoid receptor 2 [1]): 8.27; pEC50 (Cannabinoid receptor 2 [3]): 7.66
CC1CCC(NC(=O)c2cc3cccnc3n(CCCCCO)c2=O)CC1 (stereo not drawn) | – | 8.44 | < 5.00 | –
CCCCn1c(=O)c(C(=O)NC2CCC(C)CC2)cc2cccnc21 (stereo not drawn) | 593 | 8.41 | 5.64 | –
CCOC(=O)CCn1c(=O)c(C(=O)NC2CCC(C)CC2)cc2cccnc21 (stereo not drawn) | – | 6.75 | < 5.00 | –
CC1CCC(NC(=O)c2cc3cc(-c4ccco4)cnc3n(CCN3CCOCC3)c2=O)CC1 (stereo not drawn) | 151 | 9.46 | 7.28 | –
